Measurements from publication PMC4467241 (Clinical Pharmacology in Drug Development, 2014).
pIC50: −log10 of the molar value. Read-outs that look alike come from different tables or passages of the source. Marks after values point to notes of the source that are not given here. Values belong to the molecule of their own block, whether it stands above or below them.

Experiments:
[1] = type: in vivo, human
Outline: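 Heparinised plasma was taken predose and at 0.5–48 h, spun within 30 min and stored at −70 °C. Parent and metabolite were measured by SPE LC–MS/MS; noncompartmental AUC, with ANOVA on log values giving geometric-mean ratio and 90% CI.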

OAT3 [2] = conditions: stated in introduction, no reference given; cited from earlier work
OATP1B1 = conditions: read-out: IC50 (OATP1B1 inhibition); weak inhibitor; no reference given; cited from earlier work
OCT2 = conditions: stated in introduction, no reference given; cited from earlier work
BCRP = conditions: in vitro, no reference printed, cited from earlier work
OAT3 [3] = conditions: stated in introduction, no reference given; cited from earlier work; remark: listed apart in the source
[4] = system: organic anion transporting polypeptide (OATP)1B1; conditions: stated in introduction, no reference given; cited from earlier work
MRP3 = conditions: read-out: IC50 (MRP3 inhibition); weak inhibitor; no reference given; cited from earlier work
P-glycoprotein (P-gp) [5] = conditions: read-out: IC50 (P-gp inhibition); in vitro, weak inhibitor; cited from earlier work
[6] = system: organic anion transporter (OAT)1; conditions: stated in introduction, no reference given; cited from earlier work
OATP1B3 [7] = conditions: stated in introduction, no reference given; cited from earlier work
P-glycoprotein (P-gp) [8] = conditions: in vitro; cited from earlier work
OATP1B3 [9] = conditions: stated in introduction, no reference given; cited from earlier work; remark: listed apart in the source
MRP2 = conditions: in vitro, no reference printed, cited from earlier work
[10] = system: multidrug resistance protein (MRP)1; conditions: stated in introduction, no reference given; cited from earlier work
[11] = Steady-state plasma pharmacokinetics of apremilast alone; type: in vivo, human; conditions: for CLss/F / Cmin: steady-state
Outline: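 Test compound was given at 30 mg Q12h for 12 doses, with a single co-drug dose added on Day 8. Citrated plasma was sampled predose and at 0.5–12 h after the morning dose on Days 7 and 8, then assayed by liquid-liquid extraction LC–MS/MS. Noncompartmental AUC0–τ and Cmax were derived, with ANOVA on log values (treatment fixed, subject random), geometric-mean ratio with 90% CI, and Hodges–Lehmann tmax.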

[12] = cited from earlier work
MRP4 = conditions: stated in introduction, no reference given; cited from earlier work
[13] = no reference given, cited from earlier work; for Apparent clearance: prior studies
[14] = system: organic cation transporter (OCT)2; conditions: stated in introduction, no reference given; cited from earlier work
OAT1 = conditions: read-out: IC50 (OAT1 inhibition); weak inhibitor; no reference given; cited from earlier work
[15] = system: breast cancer resistance protein (BCRP); conditions: stated in introduction, no reference given; cited from earlier work
[16] = healthy subjects, Apremilast 30 mg BID; cited from earlier work
[17] = 7-OH MTX in plasma after MTX 10 mg oral + Apremilast 30 mg Q12H (Day 8), N = 1
[18] = 7-OH MTX in plasma after MTX 10 mg oral alone (Day 1), N = 1
[19] = 7-OH MTX in plasma after MTX 12.5 mg oral + Apremilast 30 mg Q12H (Day 8), N = 1
[20] = 7-OH MTX in plasma after MTX 12.5 mg oral alone (Day 1), N = 1
[21] = 7-OH MTX in plasma after MTX 17.5 mg oral + Apremilast 30 mg Q12H (Day 8), N = 1
[22] = 7-OH MTX in plasma after MTX 17.5 mg oral alone (Day 1), N = 1
[23] = 7-OH MTX in plasma, ANOVA, N = 15
[24] = 7-OH MTX in plasma, all dose groups, N = 15, acceptance range 80–125%
[25] = Apremilast 30 mg Q12H alone (Day 7), plasma, N = 15, arithmetic mean (SD)
[26] = both, human, plasma, oral, 30 mg

- AUC0–t [1, 17]: 620 ng·h/mL
- AUC0–∞ [1, 17]: 650 ng·h/mL
- Cmax [1, 17]: 32.9 ng/mL
- t1/2 [1, 17]: 10.9 h
- tmax [1, 17]: 6.00 h
- AUC0–t [1, 18]: 430 ng·h/mL
- AUC0–∞ [1, 18]: 460 ng·h/mL
- Cmax [1, 18]: 21.0 ng/mL
- t1/2 [1, 18]: 11.9 h
- tmax [1, 18]: 5.98 h
- AUC0–t [1, 19]: 1,670 hr ng/mL
- AUC0–∞ [1, 19]: 1,820 hr ng/mL
- Cmax [1, 19]: 72.8 ng/mL
- t1/2 [1, 19]: 12.0 h
- tmax [1, 19]: 6.00 h
- AUC0–t [1, 20]: 1,220 hr ng/mL
- AUC0–∞ [1, 20]: 1,370 hr ng/mL
- Cmax [1, 20]: 52.8 ng/mL
- t1/2 [1, 20]: 14.2 h
- tmax [1, 20]: 6.00 h
- tmax ([1]; 7-OH MTX in plasma after MTX 15 mg oral alone (Day 1), N = 6, median (range)): 7.52 (6.00–12.00) hr
- AUC0–t [1, 21]: 1,170 hr ng/mL
- AUC0–∞ [1, 21]: 1,290 hr ng/mL
- Cmax [1, 21]: 48.9 ng/mL
- t1/2 [1, 21]: 12.2 h
- tmax [1, 21]: 9.00 h
- AUC0–t [1, 22]: 1,170 hr ng/mL
- AUC0–∞ [1, 22]: 1,300 hr ng/mL
- Cmax [1, 22]: 45.4 ng/mL
- t1/2 [1, 22]: 13.0 h
- tmax [1, 22]: 6.00 h
- tmax ([1]; 7-OH MTX in plasma after MTX 20 mg oral alone (Day 1), N = 6, median (range)): 7.54 (5.95–9.00) hr
- Intra-subject CV% of AUC0–t [1, 23]: 19.89%
- Intra-subject CV% of AUC0–∞ [1, 23]: 19.34%
- Intra-subject CV% of Cmax [1, 23]: 17.84%
- tmax median difference (“MTX + Apremilast” − “MTX”) ([1]; 7-OH MTX in plasma, all dose groups, N = 15, Hodges–Lehmann): 0.005 ^c hr
- AUC0–t ratio of geometric means (“methotrexate + apremilast”/“methotrexate”) [1, 24]: 98.59
- AUC0–∞ ratio of geometric means (“methotrexate + apremilast”/“methotrexate”) [1, 24]: 98.24
- Cmax ratio of geometric means (“methotrexate + apremilast”/“methotrexate”) [1, 24]: 104.01
SMILES: CN(Cc1nc2c(N)nc(N)nc2[nH]c1=O)c1ccc(C(=O)N[C@@H](CCC(=O)O)C(=O)O)cc1 [7-OH MTX, 7-hydroxy methotrexate]
- 90% CI for Cmax, AUC0–t and AUC0–∞ versus FDA acceptance range of 80–125% ([1]; 7-hydroxy methotrexate, methotrexate with versus without apremilast): within the acceptance range for equivalency

- CLss/F ([11]; Apremilast 30 mg Q12H + MTX (Day 8), plasma, N = 13, arithmetic mean, excludes data with R^2 < 0.9): 156 ^b (86.3) mL/min
- Cmin ([11]; Apremilast 30 mg Q12H + MTX (Day 8), plasma, N = 15, arithmetic mean (SD)): 242 (153) ng/mL
- CLss/F [11, 25]: 153 (78.6) mL/min
- Cmin [11, 25]: 248 (153) ng/mL
- tmax median difference (“APR + MTX” − “APR”) ([11]; apremilast in plasma, 30 mg Q12H, N = 15, Hodges–Lehmann): 0 ^c hr
- Cmax ratio of geometric means (“methotrexate + apremilast”/“apremilast”) ([11]; apremilast in plasma, 30 mg Q12H, N = 15, acceptance range 80–125%): 95.00
- AUC0–τ ratio of geometric means (“methotrexate + apremilast”/“apremilast”) ([11]; apremilast in plasma, 30 mg Q12H, acceptance range 80–125%): 99.30
- Intra-subject CV% of AUC0–τ ([11]; apremilast in plasma, ANOVA): 9.66%
- Intra-subject CV% of Cmax ([11]; apremilast in plasma, ANOVA, N = 15): 12.07%
- AUC [11, 26]: 4110 ng·h/mL
- Cmax [11, 26]: 584 ng/mL
- tmax [11, 26]: 2 h
SMILES: CCOc1cc([C@@H](CS(C)(=O)=O)N2C(=O)c3cccc(NC(C)=O)c3C2=O)ccc1OC [APR, apremilast]
- Inhibition of OAT3 (OAT3 [2]): does not inhibit
- pIC50 (OATP1B1): < 5.00
- Inhibition of OCT2 (OCT2): does not inhibit
- Inhibition of BCRP (BCRP; listed as Apremilast): does not inhibit
- Inhibition of BCRP (BCRP; listed as apremilast): not an inhibitor
- Substrate of OAT3 (OAT3 [3]): not a substrate
- Substrate of OATP1B1 [4]: not a substrate
- pIC50 (MRP3): < 5.00
- pIC50 (P-glycoprotein (P-gp) [5]): < 4.30
- Substrate of OAT1 [6]: not a substrate
- Inhibition of OATP1B3 (OATP1B3 [7]): does not inhibit
- Substrate of P-gp (P-glycoprotein (P-gp) [8]): substrate
- Substrate of OATP1B3 (OATP1B3 [9]): not a substrate
- Inhibition of MRP2 (MRP2; listed as Apremilast): does not inhibit
- Inhibition of MRP2 (MRP2; listed as apremilast): not an inhibitor
- Inhibition of MRP1 [10]: does not inhibit
- 90% CI for Cmax and AUCtau versus FDA acceptance range of 80–125% ([11]; apremilast with versus without methotrexate): within the acceptance range for equivalency
- Oral bioavailability ([12]; in humans): ~73%
- Excreted unchanged in urine ([12]; orally administered): less than 3%
- Inhibition of MRP4 (MRP4): does not inhibit
- Time by which steady-state is achieved ([13]; healthy volunteer studies, Apremilast administered BID): ≤ 36 h
- Apparent clearance ([13]; in healthy subjects): ~10 L/h
- Apparent clearance ([13]; in patients): 8.7 L/h
- Substrate of OCT2 [14]: not a substrate
- pIC50 (OAT1): < 5.00
- Substrate of BCRP [15]: not a substrate

SMILES: CCOc1cc(C(CS(C)(=O)=O)N2C(=O)c3cccc(NC(C)=O)c3C2=O)ccc1OC1OC(C(=O)O)C(O)C(O)C1O (centres unmarked) [M12]
- AUC relative to Apremilast [16]: approximately 1.7 fold
- Cmax relative to Apremilast [16]: ~1.25 fold
